Assay outcomes (PubChem)
Compounds with a hit are over-represented: about 4.7% of the library has one in this group of screens.
MrgX1 PAM – positive allosteric modulators of MrgX1, primary screen, HEK293 cells, Fluo-4 calcium flux | FDSS; active compounds read high | B-score at 10 µM | actives 0.63% (n = 310,000) | AID 588675, 2011;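 active = plate-corrected calcium response at least 3 library SD above typical, normal starting fluorescence, not activating the receptor alone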;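 note: compound read alongside a low EC10 to EC30 dose of BAM8-22 agonist; peak minus trough fluorescence over baseline measured at the second addition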
Target sequence (Q96LB2 whole entry, looked up): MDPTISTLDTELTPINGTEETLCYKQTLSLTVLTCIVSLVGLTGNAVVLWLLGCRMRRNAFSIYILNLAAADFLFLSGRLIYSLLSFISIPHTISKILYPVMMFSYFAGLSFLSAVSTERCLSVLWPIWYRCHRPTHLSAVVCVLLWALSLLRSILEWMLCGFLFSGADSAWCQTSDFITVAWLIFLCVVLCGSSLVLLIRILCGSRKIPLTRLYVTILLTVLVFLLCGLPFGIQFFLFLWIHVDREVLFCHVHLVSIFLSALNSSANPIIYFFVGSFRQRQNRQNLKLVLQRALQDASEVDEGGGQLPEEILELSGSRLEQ
RGS4 act – RGS4 potentiators or activators, primary screen, cell-based, HEK293 M3R inducible RGS4, calcium flux. B-score at 10 µM. actives 0.92% (n = 310,000). AID 463111, 2010. carbachol calcium flux Fluo4; active compounds read low;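 active = B-score of the integrated calcium signal more than 4 SD below the library mean, with starting fluorescence not abnormally high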;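 note: negative B-score means reduced calcium response which marks RGS4 activation or potentiation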
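Detection: kinetic calcium fluorescence imaging with Fluo4-AM dye, 2 µM / Material: HEK293 cells with stable M3R and inducible RGS4 / Schedule: recording 10 s baseline at 1 Hz, 100 s post-agonist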
MrgX1 antagonist – antagonists of human MrgX1 receptor, primary screen, HEK293 cells, Fluo-4 calcium flux. AID 588676, 2011. actives 1.3% (n = 310,000). BAM8-22 antagonism; active compounds read low. B-score at 10 µM. Mas-related G-protein coupled receptor member X1 (Homo sapiens), Q96LB2;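 active = calcium-response B-score plate-corrected more than 3 library SD below zero, starting fluorescence within 5 deviations, no agonist response on first addition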;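 note: peak minus trough fluorescence over baseline after final BAM8-22 challenge near maximal dose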
MrgX1 agonist – agonists of human MrgX1 receptor, primary screen, HEK293 cells, Fluo-4 calcium flux. Fluo-4 calcium fluorescence, agonist mode; active compounds read high. actives 0.44% (n = 310,000). B-score at 10 µM. Mas-related G-protein coupled receptor member X1 (Homo sapiens), Q96LB2;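 active = calcium response B-score plate-corrected fluorescence ratio at least 3 library SD, with starting fluorescence B-score inside 5 SD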
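Material: MrgX1-expressing HEK293 cells / Dosing: compound as first of three additions / Incubation: overnight seeding, then 1 h dark dye loading / Signal: Fluo-4 NW calcium fluorescence / Evaluation: B-scored fluorescence response ratio / Benchmarks: positive and negative control wells on each plate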
Cl transport mod – KCC2 cotransporter modulators, thallium flux, primary screen, cell-based, HEK293 KCC2, FluoZin-2 fluorescence, MLSMR; KCC2 cells, thallium flux FluoZin-2 fluorescence; Solute carrier family 12 member 5 (Homo sapiens), Q9H2X9; actives 2.2% (n = 190,000); B-score of Tl+ flux slope (higher = more flux/activation; lower = inhibition) at 10 µM;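 active = thallium flux slope and its plate-corrected score both differing from the plate sample mean at a set confidence after two filtering rounds, in either direction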;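 note: slope of fluorescence scaled to starting intensity during 10 to 20 s after thallium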
RGS4 block – RGS4 inhibitors, primary screen, cell-based, HEK293 M3R inducible RGS4, calcium flux; AID 463165, 2010; B-score at 10 µM; actives 0.45% (n = 310,000); Fluo-4 calcium flux; active compounds read high; triggered by carbachol at its EC20; Regulator of G-protein signaling 4 (Homo sapiens), P49798;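 active = B-score, a plate-corrected calcium signal, over three deviations above library mean, with baseline fluorescence within five deviations of library mean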;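 note: RGS4 expression induced by doxycycline in cells with stable M3 receptor; B-score is computed from the integrated fluorescence ratio over baseline after carbachol; higher B-score means a larger calcium signal and so more RGS4 inhibition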
Target sequence (P49798 whole entry, looked up): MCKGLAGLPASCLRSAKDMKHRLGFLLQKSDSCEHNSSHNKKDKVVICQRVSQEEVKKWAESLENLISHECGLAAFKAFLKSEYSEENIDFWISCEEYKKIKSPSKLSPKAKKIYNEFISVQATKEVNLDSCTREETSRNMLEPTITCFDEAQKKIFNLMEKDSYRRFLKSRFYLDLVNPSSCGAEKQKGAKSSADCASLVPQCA
MrgX1 ant reconf – MrgX1 receptor antagonists, duplicate retest, confirmation, HEK293 cells, Fluo-4 calcium flux | shares compounds with MrgX1 antagonist | BAM8-22 calcium flux; active compounds read low | remaining BAM8-22 calcium response % of control (active compounds read low), % at 10 µM | actives 19% (n = 2,300) | AID 602420, 2012;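 active = remaining agonist calcium response no higher than 100% minus 3 SD of agonist-only control wells, with starting fluorescence near control levels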;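 note: agonist BAM8-22 given at a near maximal EC90 to ECmax level; peak minus minimum fluorescence divided by baseline after agonist addition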
HEK293 Ca flux – nonspecific calcium signal in parental HEK293, confirmation, counter-screen for MrgX1 antagonist project, parental HEK293 cells, Fluo-4 calcium flux | fluorescence ratio F(max-min)/F0 at 10 µM | actives 2% (n = 4,000) | Fluo-4 calcium fluorescence, FDSS | shares compounds with MrgX1 antagonist;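 active = duplicate-averaged calcium fluorescence ratio at least three times the standard deviation of buffer wells, a nonspecific response in parental cells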
HEK293 Ca counter – calcium response in parental HEK293 cells, primary screen, counter-screen for MrgX1 allosteric activator project, cell-based, Fluo-4 calcium flux, duplicate | shares compounds with MrgX1 antagonist | Fluo-4 fluorescence ratio; active compounds read high | fluorescence ratio F(max-min)/F0 at 10 µM | actives 0.4% (n = 4,000) | AID 624114, 2012;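 active = calcium fluorescence ratio, averaged over duplicates, at least 3 SD of the buffer-well ratio, meaning a nonspecific response in receptor-free cells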;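 note: untransfected parental HEK293 lacking MrgX1 used as counterscreen for MrgX1 allosteric activators; fluorescence change taken during the second addition on a kinetic imager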
HEK293 Ca cntr2 – calcium response in parental HEK293 cells, primary screen, counter-screen for MrgX1 agonist project, cell-based, Fluo-4 calcium flux, duplicate, agonist mode | shares compounds with MrgX1 antagonist | Fluo-4 calcium fluorescence (FDSS); active compounds read high | fluorescence ratio F(max-min)/F0 at 10 µM | actives 8.7% (n = 4,000);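 active = calcium fluorescence ratio at least three times the spread of buffer wells, meaning a non-specific response in parental cells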
* hit, by the source's call; i = inactive; . = not tested or not shown.

SMILES	MrgX1 PAM	RGS4 act	MrgX1 antagonist	MrgX1 agonist	Cl transport mod	RGS4 block	MrgX1 ant reconf	HEK293 Ca flux	HEK293 Ca counter	HEK293 Ca cntr2
Cn1c(-c2ccccc2F)cc2onc(-c3ccccc3)c2c1=O	i	.	i	i	.	.	.	.	.	.
COc1ccccc1C(=O)NCCC(=O)N(C)CC(=O)Nc1c(Cl)cccc1Cl	i	i	i	i	.	i	.	.	.	.
O=C(OCc1ccc(Cl)c(Cl)c1)c1cccnc1Cl	i	i	i	i	.	i	.	.	.	.
O=C(Nc1cccnc1)c1cc(-c2ccc(Br)cc2)on1	i	i	-8.7*	i	-2.3	i	i	i	i	i
Cc1ccc(O)c(O)c1	i	i	i	i	.	i	.	.	.	.
CCN1CCN(C(=O)c2cnn3c(C(F)F)cc(-c4ccc(C)cc4)nc23)CC1	i	i	-8.5*	i	0.72	i	i	i	i	i
O=C(O)c1nn(CC(=O)N2CCN(c3ncc(C(F)(F)F)cc3Cl)CC2)c(=O)c2ccccc12	i	i	i	i	.	i	.	.	.	.
Cc1[nH]n(-c2ccccc2)c(=O)c1C=Nc1cnc2ccccc2c1	i	i	i	i	2.5	i	.	.	.	.
CSc1ccccc1NC(=O)CSc1nnc(CNC(=O)c2ccccc2F)n1C	i	i	i	i	.	i	.	.	.	.
CC(C(=O)Nc1ccc(F)c(F)c1F)N(C)Cc1cccs1 (centres undefined)	i	i	i	i	.	i	.	.	.	.
Cc1ccccc1C(=O)Nc1cccc(-c2ccc(N3CCOCC3)nn2)c1	i	i	-5*	i	.	i	i	i	i	i
CCc1ccccc1NC(=O)CSc1nnc(-c2ccco2)n1N	i	i	-6.7*	i	0.19	i	i	i	i	i
COc1ccccc1-n1c(C)nc2cc(C(=O)O)ccc21	i	i	-4.8*	i	0.28	i	i	i	i	i
O=C(c1cnn2c(C(F)F)cc(-c3ccccc3)nc12)N1CCc2ccccc21	i	i	-4.7*	i	-0.23	i	i	i	i	i
CCN1C(=O)c2cccc3c(S(=O)(=O)Nc4ccccc4)ccc1c23	i	i	-6.9*	i	-0.62	i	i	i	i	i
CC(C)(C)c1ccc(C(=O)Nc2cccc(-n3cnnn3)c2)cc1	i	i	i	i	.	i	.	.	.	.
CC1CN(C(=O)CS(=O)(=O)Cc2ccc(Cl)cc2)CC(C)O1 (centres undefined)	i	i	-4.8*	i	.	i	i	i	i	i
Cc1cc(NC(=O)CSc2nc(C3CCCCC3)nc3ccccc23)no1	i	i	i	i	1.2	i	.	.	.	.
COc1ccc(C(=O)N(C)Cc2ccccn2)cc1OC1CCN(C(C)C)CC1	i	i	-5.2*	i	.	i	i	i	i	i
Cc1csc(Sc2nc3c(c(=O)[nH]c(=O)n3C)n2Cc2ccccc2Cl)n1	i	i	-8.8*	i	.	i	i	i	i	i
CCOc1cc(/C=C2/SC(=S)NC2=O)ccc1OC(=O)c1ccco1	i	i	i	i	1.4	i	.	.	.	.
Cc1cccc(N(C)S(=O)(=O)c2cc3c(cc2C)n(C)c(=O)c(=O)n3C)c1	i	i	-4.7*	i	.	i	i	i	i	i
Cc1cccc(NS(=O)(=O)c2cc(C(=O)OCC(=O)Nc3cc(C)on3)ccc2C)c1	i	i	-5*	i	.	i	i	i	i	i
O=C(/C(=C\c1ccccc1)c1nc2ccccc2[nH]1)c1ccc(Cl)cc1	i	i	i	i	1.2	i	.	.	.	.
CCOc1ccc(CCNC(=O)c2cc3sc(Cl)cc3n2C)cc1OCC	i	i	i	i	0.23	i	.	.	.	.
SMILES	MrgX1 PAM	RGS4 act	MrgX1 antagonist	MrgX1 agonist	Cl transport mod	RGS4 block	MrgX1 ant reconf	HEK293 Ca flux	HEK293 Ca counter	HEK293 Ca cntr2
CC(C)(CNC(=O)c1ccc(NS(=O)(=O)c2ccc(Br)cc2)cc1)N1CCOCC1	i	i	-6.5*	i	.	i	51%*	i	i	i
Cc1ccc(NC(=O)NC2CC(=O)N(c3ccc4c(c3)OCCO4)C2)c(C)c1 (centres undefined)	i	i	i	i	.	i	.	.	.	.
O=C(CNC(=O)c1ccccc1F)OCc1csc(-c2ccccc2)n1	i	i	-5*	i	-3.1	i	i	i	i	i
Cc1ccccc1Cc1c(C)nc2ncnn2c1C	i	i	-7.8*	i	0.18	i	i	i	i	i
CCC(=O)Nc1cccc(NC(=S)NC(=O)c2cccc(C)c2)c1	i	i	i	i	0.39	i	.	.	.	.
COC(=O)CC1C(=O)NCCN1C(=O)c1ccc([N+](=O)[O-])cc1 (centres undefined)	i	i	i	i	.	i	.	.	.	.
COC(=O)[C@@H]1C[C@@]2(Br)c3ccccc3N(S(=O)(=O)c3ccccc3)[C@H]2N1C(=O)OC	i	i	-6*	i	.	i	i	i	i	61*
Cn1c(/C=C(\C#N)C(N)=S)ccc1-c1ccc(Br)cc1	.	.	.	.	-0.58	.	.	.	.	.
O=C(O)CNC(=O)C(CS)Cc1ccccc1 (centres undefined)	i	.	-8.6*	i	.	.	i	i	i	i
N#CCSc1nnc(COc2cccc3ccccc23)n1-c1ccccc1	i	i	i	i	.	i	.	.	.	.
